These results are taken from ChEMBL document CHEMBL4261506, “Synthesis and biological evaluation of N-alkyl naphthoimidazoles derived from β-lapachone against Trypanosoma cruzi bloodstream trypomastigotes” (Medchemcomm, 2017).

Test system in the first data set: not listed separately
The data set is described as follows: Selectivity index, ratio of LC50 for Swiss mouse peritoneal macrophages to IC50 for bloodstream trypomastigote stage of Trypanosoma cruzi Y. To be noted: read-out: Ratio LC50/IC50. In kind it is toxicity. The essentials: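 Y strain bloodstream trypomastigotes at 5 × 10^6 cells/ml in DME plus 10% blood, mixed 1:1 with compound at twice the final concentration, 24 h at 4 °C, counted; IC50 = 50% lysis. […] Index = LC50/IC50. DMSO final ≤0.1%.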
As for `CCCCCCn1cnc2c3c(c4ccccc4c21)OC(C)(C)CC3`, the selectivity ratio is 2.7.

Regarding `CCCCCCn1cnc2c3ccccc3c3c(c21)CCC(C)(C)O3`, the selectivity ratio worked out at 13.4.

Test system in the next data set: not listed separately
In words: Cytotoxicity against Swiss mouse peritoneal macrophages after 24 hrs by Prestoblue assay. The format is cell-based, Peritoneal macrophage. The conditions noted are these: read-out: LC50.
Turning to `CCCCCCn1cnc2c3c(c4ccccc4c21)OC(C)(C)CC3`, the CC50 at 24 h worked out at 117 µM.

Turning to `CCCCCCn1cnc2c3ccccc3c3c(c21)CCC(C)(C)O3`, the CC50 at 24 h turned out to be 422 µM.

The next data set has as its system Trypanosoma cruzi. In words: Trypanocidal activity against bloodstream trypomastigote stage of Trypanosoma cruzi Y isolated from parasite infected Swiss mouse assessed as induction of parasite lysis after 24 hrs by Neubauer chamber based cell counting method. The format is functional, organism-based.
Details: not given
The essentials: (§1)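 Y-strain bloodstream trypomastigotes at 5 × 10^6 cells per ml in DME medium plus 10% blood (some runs in DMES without blood), mixed 1:1 with compound diluted in DME at twice final concentration. DMSO final ≤0.1%. Incubated at 4 °C. Cells counted after 24 h; IC50 taken as the concentration giving 50% parasite lysis.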
Usually IC50 stands for the concentration needed to halve the response being measured. Consider `Cc1ccc(-c2nc3c([nH]2)c2c(c4ccccc43)OC(C)(C)CC2)cc1`, for which the IC50 is 37.5 µM.

The test system of another data set is Trypanosoma cruzi. In words: Potency index, ratio of benznidazole IC50 to test compound IC50 for bloodstream trypomastigote stage of Trypanosoma cruzi Y.
Details: not given
The format is functional.
For `CCCCCCn1cnc2c3c(c4ccccc4c21)OC(C)(C)CC3`, the “Ratio IC50” value is given as 2.2.

With `CCCCCCn1cnc2c3ccccc3c3c(c21)CCC(C)(C)O3`, the “Ratio IC50” value amounted to 3.2.

The test system of a further data set is Trypanosoma cruzi. The data set is described as follows: Trypanocidal activity against trypomastigote stage of Trypanosoma cruzi. The format is functional, organism-based.
Details: not given
The essentials:
as §1
`CC1(C)CCc2c(c3ccccc3c3nc(-c4ccccc4)[nH]c23)O1` displayed an IC50 of 37 µM.

The subject of a further data set is Trypanosoma cruzi. In words: Trypanocidal activity against bloodstream trypomastigote stage of Trypanosoma cruzi Y assessed as induction of parasite lysis after 24 hrs by Neubauer chamber based cell counting method.
Details: not given
The format is functional, organism-based. The essentials:
as §1
With `CC1(C)CCc2c(c3ccccc3c3nc(-c4ccc([N+](=O)[O-])cc4)[nH]c23)O1`, the IC50 was 250 µM.

On to `COc1ccccc1-c1nc2c([nH]1)c1c(c3ccccc32)OC(C)(C)CC1`, for which the concentration for half-maximal inhibition (IC50) was above 6500 µM.

Regarding `CC1(C)CCc2c(c3ccccc3c3nc(-c4ccc(C(F)(F)F)cc4)[nH]c23)O1`, the IC50 came out at 250 µM.

Take `CC1(C)CCc2c(c3ccccc3c3nc(-c4cccs4)[nH]c23)O1`: the IC50 was 170 µM.

`Cc1cccc(-c2nc3c([nH]2)c2c(c4ccccc43)OC(C)(C)CC2)c1`: the IC50 was determined as 37.5 µM.

As for `CCCCCCCCn1cnc2c3ccccc3c3c(c21)CCC(C)(C)O3`, the IC50 was 180 µM.

On to `CC1(C)CCc2c(c3ccccc3c3nc[nH]c23)O1`, for which the half-maximal inhibitory concentration (IC50) came to 89.5 µM.

Turning to `CCCCCCn1cnc2c3c(c4ccccc4c21)OC(C)(C)CC3`, the IC50 turned out to be 42.5 µM.

As for `CC1(C)CCc2c(c3ccccc3c3nc(-c4ccc(Cl)cc4Cl)[nH]c23)O1`, the IC50 is above 4000 µM.

On to `CCCn1cnc2c3ccccc3c3c(c21)CCC(C)(C)O3`, for which the IC50 came out at 172 µM.

As for `CC1(C)CCc2c(c3ccccc3c3nc(-c4ccccc4C#N)[nH]c23)O1`, the IC50 is above 6500 µM.

Turning to `CCCCn1cnc2c3c(c4ccccc4c21)OC(C)(C)CC3`, the IC50 came out at 106 µM.

As to `CCCCCCCn1cnc2c3c(c4ccccc4c21)OC(C)(C)CC3`, the IC50 came out at 407 µM.

With `CC1(C)CCc2c(c3ccccc3c3nc(-c4c(Cl)cccc4Cl)[nH]c23)O1`, the IC50 was found to be 2120 µM.

On to `CCCCCCCCn1cnc2c3c(c4ccccc4c21)OC(C)(C)CC3`, for which the IC50 turned out to be 376 µM.

Take `CCCCCCCCCn1cnc2c3ccccc3c3c(c21)CCC(C)(C)O3`: the IC50 came to 295 µM.

Turning to `CCCCCCCCCCCCn1cnc2c3c(c4ccccc4c21)OC(C)(C)CC3`, the IC50 is above 500 µM.

Take `CCCCCn1cnc2c3ccccc3c3c(c21)CCC(C)(C)O3`: the IC50 was 124 µM.

As to `CC1(C)CCc2c(c3ccccc3c3nc(-c4cccc5ccccc45)[nH]c23)O1`, the IC50 turned out to be 1680 µM.

As to `COc1cc(-c2nc3c([nH]2)c2c(c4ccccc43)OC(C)(C)CC2)ccc1O`, the half-inhibitory concentration (IC50) came to 252 µM.

Regarding `CCCCCCCCCn1cnc2c3c(c4ccccc4c21)OC(C)(C)CC3`, the IC50 came out at 195 µM.

Take `CCCCCCn1cnc2c3ccccc3c3c(c21)CCC(C)(C)O3`: the IC50 was 31.5 µM.

On to `CCCCn1cnc2c3ccccc3c3c(c21)CCC(C)(C)O3`, for which the IC50 was 123 µM.

As for `COc1ccc(-c2nc3c([nH]2)c2c(c4ccccc43)OC(C)(C)CC2)cc1`, the IC50 was found to be 250 µM.

Turning to `CCCn1cnc2c3c(c4ccccc4c21)OC(C)(C)CC3`, the IC50 turned out to be 99.7 µM.

In the case of `CCCCCCCn1cnc2c3ccccc3c3c(c21)CCC(C)(C)O3`, the IC50 was determined as 99 µM.

In the case of `CCCCCCCCCCCCn1cnc2c3ccccc3c3c(c21)CCC(C)(C)O3`, the IC50 was 192 µM.

As to `CCCCCn1cnc2c3c(c4ccccc4c21)OC(C)(C)CC3`, the IC50 was found to be 92.7 µM.
